Laboratory results: ChEMBL document CHEMBL4196141, “Improved Antibacterial Activity of the Marine Peptide N6 against Intracellular Salmonella Typhimurium by Conjugating with the Cell-Penetrating Peptide Tat11 via a Cleavable Linker” (J Med Chem, 2018)
Values after ≈ are worked out from the molar mass of the structure shown. Active and inactive are the calls of the source. The calls are words filed in the database; no cut-off is given here. Positions of bridges follow the written chain, without caps; N, C: chain ends. Residues, ends and D or L forms follow the SMILES beside them.

Experiments:
[1] = tested on: Salmonella typhimurium; assay: Antibacterial activity against Salmonella typhimurium ATCC 14028 incubated for 16 to 18 hrs at pH 7.2 by broth microdilution method; format: functional, Salmonella enterica subsp. enterica serovar Typhimurium; conditions: Salmonella enterica
Outline: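 Broth microdilution in MH broth. S. Typhimurium ATCC14028 was grown overnight at 37 °C to semi-log phase, pelleted, and diluted to OD600 0.01; final inoculum was 5 × 10^5 CFU/mL. Plates were incubated 16–18 h at 37 °C. MIC is the lowest peptide concentration with no visible growth. Data are in duplicate from at least two independent experiments.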

[2] = tested on: Salmonella typhimurium; assay: Antibacterial activity against Salmonella typhimurium ATCC 14028 using 1 hr cathepsin B pre-treated compound at pH 5 incubated for 16 to 18 hrs at by broth microdilution method; format: functional, Salmonella enterica subsp. enterica serovar Typhimurium; conditions: Salmonella enterica
Outline: (§1)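 Cathepsin B (bovine spleen, 10 µg/mL) was added for 1 h at 37 °C, and the reaction was stopped with 9 volumes of MHB. MIC was then run by broth microdilution (5 × 10^5 CFU/mL, 16–18 h, 37 °C) in medium adjusted to pH 5.0.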

[3] = tested on: Salmonella typhimurium; assay: Antibacterial activity against Salmonella typhimurium ATCC 14028 using 1 hr cathepsin B pre-treated compound followed by incubation for 16 to 18 hrs at pH 5 by broth microdilution method; format: functional, Salmonella enterica subsp. enterica serovar Typhimurium; conditions: Salmonella enterica; outline: as §1
[4] = tested on: Salmonella typhimurium; assay: Antibacterial activity against Salmonella typhimurium ATCC 14028 assessed as time duration for reduction in growth using cathepsin B pre-treated compound at 1 to 2 MIC incubated for 1 to 24 hrs by time kill assay; format: functional, Salmonella enterica subsp. enterica serovar Typhimurium
Outline: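 Time-kill of cathepsin B-pretreated peptide (1 h, 37 °C, pH 5 buffer). Mid-log S. Typhimurium at 10^5 CFU/mL was exposed to 1× and 2× MIC at 37 °C with shaking at 250 rpm. Samples were taken every 2 h, serially diluted and plate-counted. N6 and ciprofloxacin served as controls.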

[5] = Cytotoxicity in mouse RAW264.7 assessed as cell survival at 100 uM incubated for 8 hrs by MTT assay; format: cell-based; conditions: RAW264.7 cells, read-out: Survival
Outline: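 RAW264.7 cells seeded at 2.5 × 10^4 cells/well, cultured 24 h, then exposed for 8 h to 2-fold dilutions from 100 to 0.625 µM. MTT at 5 mg/mL added for 4 h, formazan dissolved in DMSO, absorbance read at 570 nm. Untreated cells served as control. Samples run in triplicate.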

[6] = Drug localisation in cytosol of mouse RAW264.7 using FITC-labeled compound at 5 uM incubated for 2 hrs by confocal microscopy; format: ADME, cell-based
Outline: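 RAW264.7 cells were plated for 18 h at 37 °C, then given 5 µM FITC or FITC-labeled peptide for 2 h. Nuclei were stained with Hoechst 33342 and membranes with FM 4-64 (each 5 µg/mL) for 30 min at 37 °C. Cells were PBS-washed and imaged by confocal fluorescence microscopy.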

[7] = Drug uptake in mouse RAW264.7 using FITC-labeled compound at 5 uM incubated for 0.5 hrs by flow cytometry; format: ADME, cell-based; conditions: raw264.7, 0.5 h
Outline: (§2)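 Confluent RAW264.7 cells were resuspended in PBS and incubated at 37 °C with 5 µM FITC-labeled peptide. Samples taken at 0.5 h and 2 h were quenched with 0.4% Trypan blue for extracellular fluorescence. Uptake (percent internalized cells) was read by flow cytometry, with free FITC as negative control.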

[8] = Drug uptake in mouse RAW264.7 using FITC-labeled compound at 5 uM incubated for 2 hrs by flow cytometry; format: ADME, cell-based; conditions: raw264.7, 2 h; outline: as §2
[9] = Drug internalization in mouse RAW264.7 using FITC-labeled compound at 2 uM incubated for 2 hrs at 4 degC by flow cytometry; format: ADME, cell-based; conditions: raw264.7, 2 h
[10] = Drug internalization in mouse RAW264.7 using FITC-labeled compound at 2 uM pre-incubated for 1 hr with macropinocytosis inhibitor amiloride followed by compound addition and subsequent incubation for 2 hrs by flow cytometry; format: ADME, cell-based; conditions: raw264.7, 2 h
Outline: (§3)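 RAW264.7 cells were pretreated 1 h at 37 °C with 3 mM amiloride, 20 µM nocodazole, 6 µg/mL chlorpromazine or 5 mM MβCD. FITC-labeled peptide was then added for 2 h at 37 °C. Extracellular fluorescence was quenched with 0.4% Trypan blue and intracellular fluorescence read by flow cytometry against an untreated control.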

[11] = Drug internalization in mouse RAW264.7 using FITC-labeled compound at 2 uM pre-incubated for 1 hr with tubulin polymerization inhibitor nocodazole followed by compound addition and subsequent incubation for 2 hrs by flow cytometry; format: ADME, cell-based; conditions: raw264.7, 2 h; outline: as §3
[12] = tested on: Salmonella typhimurium; assay: Bactericidal activity against 2 hrs-gentamicin pre-exposed Salmonella typhimurium ATCC 14028 assessed as reduction colony forming units at 10 uM measured within 9 hrs; format: functional, organism-based; conditions: Salmonella enterica subsp. enterica serovar Typhimurium
Outline: (§4)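 RAW264.7 cells in DMEM/10% FBS were infected with S. Typhimurium ATCC14028 at MOI 10 for 1 h, then given 100 µg/mL gentamicin for 2 h at 37 °C and washed. Cells were treated with 10 µM agent for 1, 3, 6, 9 and 12 h, lysed with 0.1% Triton X-100, and surviving intracellular bacteria were serially diluted and plated for CFU.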

[13] = tested on: Salmonella typhimurium; assay: Bactericidal activity against 2 hrs-gentamicin pre-exposed Salmonella typhimurium ATCC 14028 assessed as effect on bacterial re-growth at 10 uM measured after 9 hrs; format: functional, organism-based; conditions: Salmonella enterica subsp. enterica serovar Typhimurium; outline: as §4
[14] = tested on: Salmonella typhimurium; assay: Bactericidal activity against 2 hrs-gentamicin pre-exposed Salmonella typhimurium ATCC 14028 assessed as reduction colony forming units at 20 uM incubated for 10 hrs; format: functional, Salmonella enterica subsp. enterica serovar Typhimurium
Outline: (§5)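 Macrophage protection assay. RAW264.7 cells (5 × 10^4/well, 24 h) were infected with S. Typhimurium ATCC14028 at MOI 10 for 1 h in DMEM/10% FBS, exposed to 100 µg/mL gentamicin for 2 h at 37 °C, and PBS-washed. Peptides in DMEM/10% FBS were added for 10 h. Cells were lysed with 0.1% Triton X-100 and CFU plated; log10 CFU reduction versus untreated cells. Three replicates; two independent experiments; one-way ANOVA with Tukey.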

[15] = tested on: Salmonella typhimurium; assay: Bactericidal activity against 2 hrs-gentamicin pre-exposed Salmonella typhimurium ATCC 14028 assessed as reduction colony forming units at 20 uM incubated for 10 hrs relative to marine peptide N6; format: functional, Salmonella enterica subsp. enterica serovar Typhimurium; design: scale not given: the % may be the effect or the level left; outline: as §5
[16] = tested on: Salmonella typhimurium; assay: Antibacterial activity against Salmonella typhimurium ATCC 14028 infected in ICR mouse model of peritonitis assessed as reduction colony forming units in kidney at 1 to 2 umol/kg, ip dosed at 2 hrs post infection and measured after 10 hrs post dose relative to marine peptide N6; format: functional, Salmonella enterica subsp. enterica serovar Typhimurium; design: scale not given: the % may be the effect or the level left
Outline: (§6)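 Female ICR mice, six weeks old (six per group), were infected ip with S. Typhimurium ATCC14028 (5 × 10^5 CFU, 0.5 mL). Peptide was given ip at 1, 1.5 or 2 µmol/kg 2 h post-infection. Mice were killed 10 h after treatment, and kidneys and spleens were homogenized in sterile PBS for CFU counts of translocated bacteria. PBS-treated mice served as negative control, ciprofloxacin-treated mice as positive.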

[17] = tested on: Salmonella typhimurium; assay: Antibacterial activity against Salmonella typhimurium ATCC 14028 infected in ICR mouse model of peritonitis assessed as reduction colony forming units in spleen at 1 to 2 umol/kg, ip dosed at 2 hrs post infection and measured after 10 hrs post dose relative to marine peptide N6; format: functional, Salmonella enterica subsp. enterica serovar Typhimurium; design: scale not given: the % may be the effect or the level left; outline: as §6
[18] = tested on: Salmonella typhimurium; assay: Antibacterial activity against Salmonella typhimurium ATCC 14028 infected in ICR mouse model of peritonitis assessed as mouse survival at 1 umol/kg, ip dosed at 0.5 and 8 hrs post infection and measured daily for 7 days

Structure (SMILES)	MIC [1]	MIC [2]	MIC [3]	Time [4]	viability at 8 h, 100 µM [5]	Drug uptake [6]	Drug uptake [7]	Drug uptake [8]	Drug uptake [9]	Drug uptake [10]	Drug uptake [11]	Activity [12]	Activity [13]	Activity [14]	Activity [15]	Activity [16]	Activity [17]	Activity [18]
CC(C)[C@@H]1NC(=O)CNC(=O)[C@H](CC(N)=O)NC(=O)[C@H](CCCNC(=N)N)NC(=O)[C@H](Cc2ccc(O)cc2)NC(=O)[C@H](C(C)C)NC(=O)[C@@H](NC(=O)[C@@H](NC(=O)[C@H](CC(N)=O)NC(=O)[C@H](Cc2c[nH]c3ccccc23)NC(=O)[C@H](C)NC(=O)[C@H](Cc2ccccc2)NC(=O)CN)C(C)C)CSSC[C@@H](C(=O)N[C@@H](Cc2cnc[nH]2)C(=O)N[C@@H](CCCNC(=N)N)C(=O)N[C@@H](CCCNC(=N)N)C(=O)N[C@@H](C)C(=O)N[C@@H](CC(N)=O)C(N)=O)NC(=O)[C@H](C(C)C)NC(=O)[C@H](CCCNC(=N)N)NC1=O (H-GFAWNVCVYRNGVRVCHRRAN-NH2; disulfide 7-16)	0.81 µM (≈ 2 µg/mL)	1.62 µM (≈ 4.01 µg/mL)	3.2 µM (≈ 7.92 µg/mL)	<=2 hr	93.5%	Active	30.4%	75.2%	Not Active	Not Active	Not Active	Active	inactive	2.01 log10CFU	96.3%	200%	200%	66.7%
CC(C)[C@H](NC(=O)CCCCCN1C(=O)CC(SC[C@H](N)C(=O)N[C@@H](Cc2ccc(O)cc2)C(=O)NCC(=O)N[C@@H](CCCNC(=N)N)C(=O)N[C@@H](CCCCN)C(=O)N[C@@H](CCCCN)C(=O)N[C@@H](CCCNC(=N)N)C(=O)N[C@@H](CCCNC(=N)N)C(=O)N[C@@H](CCC(N)=O)C(=O)N[C@@H](CCCNC(=N)N)C(=O)N[C@@H](CCCNC(=N)N)C(=O)N[C@@H](CCCNC(=N)N)C(=O)O)C1=O)C(=O)N[C@@H](CCCNC(N)=O)C(=O)Nc1ccc(COC(=O)NCC(=O)N[C@@H](Cc2ccccc2)C(=O)N[C@@H](C)C(=O)N[C@@H](Cc2c[nH]c3ccccc23)C(=O)N[C@@H](CC(N)=O)C(=O)N[C@H](C(=O)N[C@H]2CSSC[C@@H](C(=O)N[C@@H](Cc3cnc[nH]3)C(=O)N[C@@H](CCCNC(=N)N)C(=O)N[C@@H](CCCNC(=N)N)C(=O)N[C@@H](C)C(=O)N[C@@H](CC(N)=O)C(=O)O)NC(=O)[C@H](C(C)C)NC(=O)[C@H](CCCNC(=N)N)NC(=O)[C@H](C(C)C)NC(=O)CNC(=O)[C@H](CC(N)=O)NC(=O)[C@H](CCCNC(=N)N)NC(=O)[C@H](Cc3ccc(O)cc3)NC(=O)[C@H](C(C)C)NC2=O)C(C)C)cc1 (stereo partly specified)	> 27.2 µM	1.7 µM (≈ 8.05 µg/mL)	13.6 µM (≈ 64.4 µg/mL)	<=2 hr	88.9%	Active	82.1%	95.8%	Not Active	Active	Not Active	Active	inactive	1.06 log10CFU	67.2%	81%	81%	66.7%
